# Compound activity deposited in PubChem BioAssay by several laboratories.
# B2AR ag – human beta-2 adrenergic receptor agonism by FAP; response, % (test concentration not listed); Am2.2-beta2AR cells, FAP receptor internalization, flow cytometry; hit rate 0.43% among 340,000; AID 504454;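 active = response above a set limit, near 3 SD of response in nonfluorescent compounds, cut at about 42% in these data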
# Target sequence (P07550 whole entry, looked up): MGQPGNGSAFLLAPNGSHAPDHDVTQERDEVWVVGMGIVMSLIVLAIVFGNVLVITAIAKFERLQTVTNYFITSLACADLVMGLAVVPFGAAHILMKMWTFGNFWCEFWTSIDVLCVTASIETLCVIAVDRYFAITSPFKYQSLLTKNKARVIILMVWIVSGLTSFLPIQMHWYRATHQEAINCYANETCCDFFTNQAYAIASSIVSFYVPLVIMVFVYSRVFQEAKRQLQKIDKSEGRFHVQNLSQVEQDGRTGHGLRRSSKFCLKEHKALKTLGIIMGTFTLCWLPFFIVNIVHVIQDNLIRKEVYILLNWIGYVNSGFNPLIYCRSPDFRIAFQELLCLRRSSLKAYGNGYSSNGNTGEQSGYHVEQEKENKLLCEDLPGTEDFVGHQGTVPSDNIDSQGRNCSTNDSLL
# MC4R ag barr – human MC4R agonism via beta-arrestin | P32245 | U2OS MC4R beta-arrestin complementation, luminescence; percent of melanotan II response, DMSO zero | activation, % at 8.9 µM | hit rate 0.98% among 360,000;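 active = activation above a per-plate cutoff, the mean activation of sample wells on that plate plus 3 SD, cut at about 8% in these data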
# MC4R antag cAMP – human MC4R antagonism in cAMP assay; P32245; MC4R-expressing cells, MTII-stimulated cAMP, LANCE TR-FRET; inhibition, % at 6.5 µM; hit rate 0.48% among 360,000;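 active = inhibition above its plate's cutoff, the mean of tested wells on that plate plus 3 SD, cut at about 29% in these data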
#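 Material – human MC4R-expressing U2OS cells · Repeats – no replicates · Detection – TR-FRET with Eu-cAMP and labeled anti-cAMP, 671 nm · Times – compound 30 min, challenge 1 h, detection 1 h · Compound – single nominal compound dose of 6.5 µM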
# ABHD5 PLIN5 PPI – inhibitors of human ABHD5-perilipin-5 interaction | hit rate 0.78% among 360,000 | Split G. princeps luciferase complementation, luminescence, 4 h | inhibition, % at 4 µM;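 active = inhibition above the mean inhibition across every tested compound plus 3 SD, cut at about 22% in these data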
# PfGluPho inh – PfG6PD (Plasmodium falciparum) enzyme inhibition | PfGluPho enzyme, NADPH resazurin-diaphorase fluorescence | inhibition, % at 20 µM | hit rate 0.78% among 350,000;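 active = inhibition reaching at least a set limit at 20 µM in the primary screen, cut at about 59% in these data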
# Beta2AR ag CP1 – human beta-2 adrenergic receptor agonism, cherry pick; hit rate 25% among 1,100; AID 540358; shares compounds with B2AR ag; Am2.2-beta2AR cells, FAP surface receptor, flow cytometry; stronger effect = lower value; percent response (surface receptor), % at 10 µM;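 active = surface receptor percent response at or below 58%, roughly 3 SD from nonfluorescent compounds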
# FAP fluor counter – counter-screen for beta-2AR agonists: fluorescence in Am2.2 cells. shares compounds with B2AR ag. FAP fluorogen flow cytometry, fluorescence counterscreen; stronger effect = lower value. calls only at 10 µM. 1,100 tested, under 10 active. AID 588765;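 active = percent response below a set limit in fluorescence channel 1 and below 50% in channel 8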
# A number is an active result; - = inactive; . = not tested or not shown. Most compounds without a hit are left out; they make up all but 3% or so of the library.
SMILES,B2AR ag,MC4R ag barr,MC4R antag cAMP,ABHD5 PLIN5 PPI,PfGluPho inh,Beta2AR ag CP1,FAP fluor counter
COc1ccc(OC)c(C(=O)NC2CC(C)(C)Cc3c2cnn3-c2ccccc2)c1 (centres undefined),-,-,-,-,-,.,.
CCC1(c2ccccc2)NC(=O)N(CC(=O)N(C)Cc2c(F)cccc2Cl)C1=O (centres undefined),82,-,-,-,-,-,-
Cc1cc(C)n2c(Br)c(CSc3nc4ccccc4s3)nc2n1,47,-,-,-,-,-,-
CC(=O)Nc1ccc(S(=O)(=O)N2CCN(c3nc4ccccc4n3CC(C)C)CC2)cc1,-,-,-,-,-,.,.
Cc1ccsc1/C=N/NS(=O)(=O)c1ccc([N+](=O)[O-])cc1,-,-,-,-,-,.,.
CC(C)N=C(N)N=C(N)Nc1ccc(Cl)cc1,-,-,-,-,-,.,.
COC(=O)c1ccc(CN2CCC(Oc3ccc(C(=O)N4CCCCC4)cc3)CC2)cc1,-,-,-,-,-,-,-
O=C(C1CCCCC1)N1C[C@H](n2cc(-c3ccc(F)cc3)nn2)[C@@H](O)C[C@@H]1c1ccc(Cl)cc1,.,-,-,-,-,.,.
CN1CCN(C2Cc3cc(F)ccc3Sc3ccc(Cl)cc32)CC1 (centres undefined),-,-,-,-,-,.,.
O=C(Nc1cccnc1Cl)c1cc2c(s1)-c1ccccc1OC2,-,-,-,-,-,.,.
CCCn1c(=S)[nH]c2cc(C(=O)N3CCN(C4CCCCC4)CC3)ccc2c1=O,-,-,-,-,-,.,.
Cc1ccc(CNc2nc(-c3cccnc3)nc3ccccc23)cc1,-,-,-,-,-,-,-
CC(C)C(=O)Nc1ccc2c(c1)C(=O)N(CCC(=O)O)C2=O,43,-,-,-,-,-,-
CCCN(CCC)C(=O)c1cc2c(=O)[nH]c3ccc(C)cc3c2s1,-,-,-,-,-,.,.
COC(=O)NC1(C(F)(F)F)C(=O)Nc2c1c(=O)n(C)c(=O)n2C (centres undefined),59,-,-,-,-,-,-
Cc1cccc(C)c1NC(=O)CNC(=O)c1ccc2nc[nH]c2c1,-,-,-,-,-,.,.
COc1ccc(Cl)c2sc(N(CCN(C)C)C(=O)c3ccc4c(c3)OCCO4)nc12,44,-,-,-,-,-,-
O=C(CN1CCN(Cc2ccccc2Cl)CC1)N/N=C/c1ccccn1,-,-,-,-,-,.,.
CCOc1ccc(CNC(=O)c2ccc(NC(=O)C3=CSCCO3)cc2)cc1,105,-,-,-,-,21,-
CCOC(=O)C1(C)C=C(Nc2ccc(O)cc2)C(=O)N1c1ccc(O)cc1 (centres undefined),52,-,-,-,-,28,-
NS(=O)(=O)c1ccc(CNc2nc(-c3cccnc3)nc3ccccc23)cc1,-,-,-,-,-,-,-
Clc1cccc(C2Nc3cccc4cccc(c34)N2)c1Cl,-,-,-,-,-,-,-
CCOC(=O)c1c(C)[nH]c(C)c1C(=O)COC(=O)c1cccc(S(=O)(=O)N(CC)CC)c1,44,-,-,-,-,-,-
CN(C)S(=O)(=O)c1ccc(NC(=O)/C=C/c2ccccc2Cl)cc1,-,-,-,-,-,.,.
Cn1c2c(c3ccccc31)CCN1CCC[C@]21c1ccccc1,-,-,-,-,-,.,.
SMILES,B2AR ag,MC4R ag barr,MC4R antag cAMP,ABHD5 PLIN5 PPI,PfGluPho inh,Beta2AR ag CP1,FAP fluor counter
O=S(=O)(Nc1cccc(-c2cn3cccnc3n2)c1)c1ccc(-c2ccccc2)cc1,110,-,-,-,-,12,-
O=C(Nc1ccc(Nc2ccncc2)cc1)c1ccc(Nc2ccnc3ccc([N+](=O)[O-])cc23)cc1,69,-,-,-,-,-,-
O=C(CSc1ccc(Cl)cc1)Nc1ccccc1N1CCN(C(=O)c2ccccc2)CC1,43,-,-,-,-,-,-
COc1ccccc1NC(=O)CSc1ccc(-c2ccc(-n3ccnc3)cc2)nn1,-,-,-,-,-,.,.
c1cncc(-c2nc(NCc3ccc4c(c3)OCO4)c3ccccc3n2)c1,-,-,-,-,-,-,-
COc1ccc(C(=O)C(CN2CCOCC2)c2ccccc2)cc1 (centres undefined),-,-,-,-,-,.,.
CCN(CC)S(=O)(=O)c1cc(NC(=O)C2=COCCO2)ccc1Cl,115,-,-,-,-,24,-
Fc1ccc(Nc2nc(-c3ccncc3)nc3ccccc23)cc1F,50,-,-,-,-,-,-
CCOC(=O)C1(C)CCCN1C(=O)c1snnc1C (centres undefined),.,-,-,-,.,.,.
COc1ccc(/C=C/C(=O)c2ccc3c(c2)OCO3)cc1OC,-,-,-,-,-,.,.
O=C(Nc1ccnn1C1CCN(C(=O)CCc2ccc(F)cc2)CC1)C1CCOC1 (centres undefined),-,-,-,-,-,.,.
COC(=O)CS(=O)(=O)c1ccsc1C(=O)Nc1ccc(F)c(F)c1,47,-,-,-,-,-,-
COc1cc(NC(=O)c2ccc(N)nc2)cc(C(=O)Nc2cccc(C(F)(F)F)c2)c1,43,-,-,-,-,-,-
C=C(c1ccccc1)c1ccccc1N,-,-,-,-,-,.,.
c1cncc(CNc2nc(-c3cccnc3)nc3ccccc23)c1,-,-,-,-,-,-,-
CCCCC(=O)Nc1cccc(NC(=S)NC(=O)Cc2ccccc2)c1,-,-,-,-,-,.,.
Cn1c(SC2=CS(=O)(=O)c3ccccc32)nc2ccccc21,74,-,-,-,-,-,-
CN(C)CCCN(C(=O)c1ccc([N+](=O)[O-])s1)c1nc2cc3c(cc2s1)OCCO3,42,-,-,-,-,-,-
Cc1ccc(CNC(=O)C2CCCN(S(=O)(=O)N3CC(C)CC(C)C3)C2)cc1 (centres undefined),-,-,-,-,-,.,.
CCN(CC)c1nc(SCCOC(=O)Nc2ccccc2)nc(N(CC)CC)n1,44,-,-,-,-,-,-
c1ccc(CNc2nc(-c3cccnc3)nc3ccccc23)cc1,-,-,-,-,-,-,-
Fc1ccc(CNc2nc(-c3cccnc3)nc3ccccc23)cc1,-,-,-,-,-,-,-
CC1(c2nc3ccccc3[nH]2)CCC2=Nc3ccccc3CN21 (centres undefined),.,.,.,-,.,.,.
CSc1nc2nccc(-c3ccc(Oc4ccccc4)cc3)n2n1,-,-,-,-,-,.,.
CCOC(=O)N1CCN(c2cc(=O)n(-c3ccc(OC)cc3)c(=O)[nH]2)CC1,-,-,-,-,-,.,.
CC1=NC(C#N)=C(C#N)NC(C)(C)C1,-,-,-,-,-,.,.
CCCCn1c(=N)n(CC(O)COc2cccc(C)c2)c2ccccc21 (centres undefined),46,-,-,-,-,-,-
